Data from the EternaBench riboswitch data.

Test system: MS2 coat protein
Assay: apparent Kd, MS2 coat protein; higher = weaker binding; RNA-MaP array
In short: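 Designed RNAs were transcribed in place on an Illumina sequencing chip from sequenced DNA templates. At room temperature and with or without input ligand, they were incubated with fluorescently labeled MS2 coat protein from 1.5 nM to 3 μM, for 0.8–1.5 h at the lowest and 10–20 min at the highest concentrations. Apparent Kd is the median of the binding-curve fits made per cluster, with designs measured on fewer than 10 clusters excluded.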

[1] = designed as: OFF switch for flavin mononucleotide, no ligand
[2] = ligand present: flavin mononucleotide, designed as: OFF switch for flavin mononucleotide
[3] = designed as: ON switch for flavin mononucleotide, no ligand
[4] = ligand present: flavin mononucleotide, designed as: ON switch for flavin mononucleotide

## CAAUUUCGAAUAGAUACCAGCUGUCAUAAACACAUGAGGAUCACCCAUGUGCUUCUCGUCAGCCCUUGGCAGCUAUAACUAGAGC
Designed as: ON switch for theophylline, no ligand
  apparent Kd: 15.8 nM
Ligand present: theophylline, designed as: ON switch for theophylline
  apparent Kd: 10 nM

## AGGACAUGAGGAUCACCCAUGUGAUGACAUUUCCUAGAACCGAAGGAUAUGCAAACGGAACCCGCGCAGAAGGUCGCUAACCUU
[1]
  apparent Kd: 57.5 nM
[2]
  apparent Kd: 42.5 nM

## CGCUAACAUGAGGAUCACCCAUGUGAGGAUAUUCGCGGCGGACCGGGCUUUGGCGCUCGAAGAAGGCACAACGG
[1]
  apparent Kd: 12.8 nM
[2]
  apparent Kd: 24.5 nM

## GUGGGCGCUGAGAAGGACCGGAGACGCCGAUUGGUAGGAUAUCAGAAAGGUGCCGGUGAUUACAUGAGGAUCACCCAUGUAUGG
[1]
  apparent Kd: 22.8 nM
[2]
  apparent Kd: 20.2 nM

## GUUUACAUGAGGAUCACCCAUGUCGCCGGCCGAGGACCGGUACGGCCGCCACUCGUCCUAAUGGCACUUGACUUCCCUAUUAAGU
Designed as: ON switch for tryptophan, no ligand
  apparent Kd: 20.3 nM
Ligand present: tryptophan, designed as: ON switch for tryptophan
  apparent Kd: 24.3 nM

## AGCUUAAUUAUAGGAUAUGAGAGGACAUGAGGAUCACCCAUGUAGAUGUUUGCCACAUAGCCAGUUCAGAAGGAUAGAGCACCA
[1]
  apparent Kd: 24.9 nM
[2]
  apparent Kd: 19.4 nM

## AUAUAAACGCAGAAGGAUCGUUUCCUUUAAAUGAUAGGAUAUGCCAACCUUGACAUGAGGAUCACCCAUGUGUUACUCUGUUUU
[1]
  apparent Kd: 113 nM
[2]
  apparent Kd: 98.2 nM

## CGAUACCAUGGUCAGGAUAUGAAACAGCUGACAUGAGGAUCACCCAUGUGAUAGGCAGGUGGACUUCAGAAGGGACACAUACACCA
[3]
  apparent Kd: 184 nM
[4]
  apparent Kd: 50.2 nM

## GGAUACUUUGGAGGAUAUAAUUUUAUCAUCACUUGUGAUCGAUGACAUGAGGAUCACCCAUGUAAUUAGAAGGCCAUUAAUUAC
[3]
  apparent Kd: 239 nM
[4]
  apparent Kd: 38.4 nM

## CGCUUGUUCAUAGGAUAUGCUAGGUAACUCAUGGUGAGUUGGGGAACAUGAGGAUCACCCAUGUGGCAGAAGGAUGGCGUUAAU
[1]
  apparent Kd: 65 nM
[2]
  apparent Kd: 55.3 nM

## ACGGUUCGAGGAUAUGUCGGUAGUUACAUGAGGAUCACCCAUGUUGUGACAUCGUGGUGGACAGAAGGCGACAUCC
[1]
  apparent Kd: 201 nM
[2]
  apparent Kd: 119 nM

## CUCGGCGCCCAAGGAUAUAGUGGAGGUAAGAAACUAGAAGGUGGUGUGCUAACAUGUUGUCCUUUACAUGAGGAUCACCCAUGU
[1]
  apparent Kd: 38.6 nM
[2]
  apparent Kd: 32.9 nM

## GCAUAAGAUCAGAAGGGUAAUUUGUAACAACAUACAGGAUAUGAGGAAACAUGAGGAUCACCCAUGUGAAGCGAAAACAGAAAU
[3]
  apparent Kd: 15.5 nM
[4]
  apparent Kd: 11.4 nM

## UGACUCUCUGUCAGGAUAUAACAAGCUACAGUUUAUUAGAAGGGACAUGAGGAUCACCCAUGUUGAACACCCGA
[1]
  apparent Kd: 7.94 nM
[2]
  apparent Kd: 7.98 nM

## GGAAUGUCAGGAUAUCUAAUUACCCAGAAAGAUAUGGAACCAGAGAAGGGACAUGAGGAUCACCCAUGUAUAAC
[1]
  apparent Kd: 10.2 nM
[2]
  apparent Kd: 12.4 nM

## AAUCGCCUGGGUCGCAUCCUUGCUCCGGAUACCAGUCAAUAGUUGGACCCUUGGCAGCCGUAGACAUGAGGAUCACCCAUGUAUA
Designed as: OFF switch for theophylline, no ligand
  apparent Kd: 53.8 nM
Ligand present: theophylline, designed as: OFF switch for theophylline
  apparent Kd: 109 nM

## GAAAUAGUAGUUAGGAUAUGUAAUUGAAGACAUAUACAGAAGGAACAUGAGGAUCACCCAUGUAUUGGGAUGGA
[1]
  apparent Kd: 196 nM
[2]
  apparent Kd: 126 nM

## AUUAAGUCGACAGGAUAUCCGUACUUUGAGUAAGGAGAAGGGUCUACAAAGGUACAUGAGGAUCACCCAUGUGACUUGGCCGUC
[3]
  apparent Kd: 10.1 nM
[4]
  apparent Kd: 7.7 nM

## AGCACGAGCGCAGGAUAUGCAUAACCCGUAGCUGCAGAAGGGCGACAUGAGGAUCACCCAUGUAUAUCCAGAACUACAAUCUGA
[3]
  apparent Kd: 35.8 nM
[4]
  apparent Kd: 33 nM

## CACGUACAUGAGGAUCACCCAUGUAUGUCCGAAACGCGAGUACAGGAUAUGAUAUGGAGAAGUCUUCAGAAGGGUACAAAUCGC
[3]
  apparent Kd: 58.4 nM
[4]
  apparent Kd: 21.6 nM

## CCAGCAUGGCAGACCAUACAUGAGGAUCACCCAUGUAGAAGCUAGGAUAUAAAUGUAACACACUAUUAGAAGGAGCGCUACCUU
[1]
  apparent Kd: 8.55 nM
[2]
  apparent Kd: 6.51 nM

## ACUGCUGUAGGAUAUCAACGAAAUAACAUGAGGAUCACCCAUGUGGCAGUGAUCAGCAGUUGAGAAGGACAUGGCC
[1]
  apparent Kd: 10.9 nM
[2]
  apparent Kd: 11.3 nM

## AAAAUUGAAGGAUAUACAUGAGGAUCACCCAUGUGCAACAUAUUUGAAUGGCCUCACGGUAGAAGGUCAAAACG
[1]
  apparent Kd: 6.83 nM
[2]
  apparent Kd: 7.52 nM

## UGUCGUAAAGGAUAUACAUGAGGAUCACCCAUGUCGGCCGUUAGGCCGUAAGGUGUGCGUAGAAGGUUACAUUG
[1]
  apparent Kd: 191 nM
[2]
  apparent Kd: 149 nM

## AUAAUAACAUGAGGAUCACCCAUGUCCUCUUGGCGGCGGCUUAGAAGGUCGACUACUUUUCUUUCGAAGGAUAUAACCUGUUCU
[1]
  apparent Kd: 913 nM
[2]
  apparent Kd: 733 nM

## GGGACCACUCUUGGGCCGCUGACAUGAGGAUCACCCAUGUAUAGAAGGAGGGUGGCUAAUCACACCUAGGAUAUAUACAAGACU
[1]
  apparent Kd: 12 nM
[2]
  apparent Kd: 11 nM
